From article PMC4050191 (FEBS Open Bio, 2014)
Where two headings read alike, the source gives them in different places.

Assays:
[1] = test system: HsCen1-T138D (phosphomimetic human centrin 1); assay: ITC, peptide binding to HsCen1-T138D; conditions: EDTA; HsCen1-T138D versus HsCen1
[2] = test system: C-HsCen2-S158D; assay: ITC, peptide binding to C-HsCen2 S158D; design: species or system human; conditions: absence of Ca2+; versus C-HsCen2 wild type
In short: (§1)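 Recombinant human centrin (full-length or C-terminal domain; Asp variants made by double-PCR mutagenesis) was expressed in E. coli BL21(DE3), heat-treated at 63 °C, then purified by ion-exchange, phenyl and gel-filtration chromatography. ITC at 30 °C: 10 μM centrin titrated with 100 μM N-acetylated, C-amidated peptide in 50 mM MOPS, 100 mM NaCl, pH 7.5, plus 1 mM CaCl₂ or 2 mM EDTA. Dilution heats subtracted; data fitted for n, Ka and ΔH.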

[3] = test system: HsCen1 (full-length human centrin 1); assay: ITC, peptide binding to full-length HsCen1; conditions: centrin 1; +Ca2+ versus EDTA
In short: as §1

[4] = test system: C-HsCen2-T138D; assay: ITC, peptide binding to C-HsCen2 T138D; design: species or system human; conditions: versus C-HsCen2 wild type
In short: as §1

[5] = test system: C-HsCen1-T138D; assay: ITC, peptide binding to C-HsCen1-T138D; design: species or system human; conditions: EDTA; C-HsCen1-T138D versus C-HsCen1
In short: as §1

[6] = test system: C-HsCen2 T138D-S158D; assay: ITC, peptide binding to C-HsCen2 T138D-S158D; design: species or system human; conditions: versus C-HsCen2 wild type
In short: as §1

[7] = test system: HsC1P (human centrin 1 phosphorylated by CK2 at T138); assay: ITC, peptide binding to CK2-phosphorylated HsCen1; conditions: EDTA / absence of Ca2+; phosphorylated versus unphosphorylated centrin 1
[8] = target: C-terminal domain of human centrin 1 T138D (human); assay: ITC
[9] = target: C-terminal domain of human centrin 1 T138E (human); assay: ITC
[10] = target: C-terminal domain of human centrin 1 T138D (human); assay: ITC; remark: listed apart in the source
[11] = target: C-terminal domain of human centrin 1 T138E (human); assay: ITC; remark: listed apart in the source
[12] = test system: C-HsCen1-T138E; assay: ITC, peptide binding to C-HsCen1-T138E; design: species or system human; conditions: C-HsCen1-T138E versus C-HsCen1; +Ca2+ (Fig. S3)
In short: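 Binding measured by ITC at 30 °C. Cell contained E. coli-expressed, heat-treated, chromatographically purified centrin at 10 μM. N-acetylated, C-amidated target peptide at 100 μM was injected in 8–10 μL steps. Buffer was 50 mM MOPS, 100 mM NaCl, pH 7.5 with 1 mM CaCl₂. The first 2 μL injection was discarded. Baseline-corrected integrated heats were fitted for n, Ka and ΔH. Peptide-into-buffer injections gave dilution heat.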

What does the source list for 846-NWKLLAKGLLIRERLKR-863 [P17-XPC]?
factor of reduction of binding by the T138D phosphomimetic mutation [1]: 4; factor of reduction of affinity by the S158D mutation [2]: 3.7; factor of increase of binding by the presence of Ca2+ [3]: 5; factor of reduction of affinity by the T138D mutation ([4]; absence of Ca2+): 3; factor of reduction of affinity by the T138D mutation ([4]; presence of Ca2+): 2; factor of decrease of affinity by the T138D mutation [5]: 2; factor of reduction of affinity by the T138D-S158D double mutation ([6]; absence of Ca2+): 9; factor of reduction of affinity by the T138D-S158D double mutation ([6]; presence of Ca2+): 2; factor of reduction of binding by phosphorylation at T138 [7]: 10

With “P17-XPC, 17-residue peptide of human XPC” as the substance, how does the Ka [8] read?
Its Ka is 4.55e+06 M⁻¹.

What about the dH [8] of the same substance?
The dH was -30.2 kcal/mol.

What about the Ka [9] of the same substance?
Its Ka is 430000 M⁻¹.

And the dH [9]?
Its dH is -32.6 kcal/mol.

And the Ka [10]?
Its Ka is 3.34e+07 M⁻¹.

And the dH [10]?
Its dH is -23.6 kcal/mol.

And the Ka [11]?
Its Ka is 9.03e+06 M⁻¹.

How did the “factor of decrease of affinity by the T138E mutation” value [12] turn out when 325-MAVATGSWDSFLKIWN-340 [Trd] was run?
The value was 7.
